In ChEMBL document CHEMBL1811833, “Phenylimino-10H-anthracen-9-ones as novel antimicrotubule agents-synthesis, antiproliferative activity and inhibition of tubulin polymerization” (Bioorg Med Chem, 2011):
Active and inactive are the calls of the source. The calls are words filed in the database; no cut-off is given here.

Key:
[1] = molecular target: T1, Tubulin (Sus scrofa, UniProt P02554+P02550); assay: Inhibition of pig brain tubulin polymerization after 30 mins by turbidimetry analysis
[2] = system: K562; assay: Antiproliferative activity against human K562 cells after 48 hrs by hemocytometer; format: functional, cell-based; conditions: K562, 48 h
Method in brief: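 K562 human erythroid leukemia cells were treated with drug for 48 h, and the cells were then counted directly with a hemocytometer. IC50 is the concentration giving 50% inhibition of cell growth. Values are means of at least three independent determinations.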

[3] = system: L1210; assay: Antiproliferative activity against mouse L1210 cells after 48 hrs by XTT assay; format: functional, cell-based; conditions: L1210, 48 h
Method in brief: (§1)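 Cells were exposed to test compound for 48 h and growth was read by XTT proliferation assay. Experiments were run in at least two replicates (n = 2). IC50 was calculated from dose–response curves by nonlinear regression.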

[4] = system: L1210; assay: Antiproliferative activity against mouse VCR-resistant L1210 cells after 48 hrs by XTT assay; format: functional, cell-based; conditions: L1210, 48 h; method in brief: as §1
[5] = Antiproliferative activity against rat multiple drug-resistant LT12 cells after 48 hrs by XTT assay; format: functional, cell-based; conditions: LT12, 48 h; method in brief: as §1
[6] = system: SK-OV-3; assay: Cytotoxicity against human SKOV3 cells after 48 hrs by XTT assay; format: functional, cell-based; conditions: SK-OV-3, 48 h; method in brief: as §1
[7] = Cytotoxicity against human KB/HeLa cells after 48 hrs by XTT assay; format: functional, cell-based; method in brief: as §1
[8] = Antiproliferative activity against rat LT12 cells after 48 hrs by XTT assay; format: functional, cell-based; conditions: LT12, 48 h
[9] = Cell cycle arrest in human KB/HeLa cells assessed as accumulation of cells at G2/M phase after 24 hrs by flow cytometry; format: functional, cell-based
Method in brief: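 Sub-confluent KB/HeLa cells were exposed to a range of compound concentrations for 24 h. The cells were then permeabilized and stained with propidium iodide, and DNA content was measured by flow cytometry. The percentage of cells in G2/M was plotted against concentration, and EC50 is the concentration giving 50% of cells arrested in G2/M. At least two replicates were run, with nonlinear regression fitting.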

[10] = system: P388; assay: Antiproliferative activity against ADR-resistant mouse P388 cells after 48 hrs by XTT assay; format: functional, cell-based; conditions: P388, 48 h; method in brief: as §1
[11] = system: NCI-H460; assay: Cytotoxicity against human NCI-H460 cells after 48 hrs by XTT assay; format: functional, cell-based; conditions: NCI-H460, 48 h; method in brief: as §1
[12] = molecular target: Tubulin (Sus scrofa) (UniProt P02554+P02550); assay: Displacement of [3H]paclitaxel from biotinylated pig brain tubulin after 2 hrs by competitive scintillation proximity assay
[13] = system: SF-268; assay: Cytotoxicity against human SF268 cells after 48 hrs by XTT assay; format: functional, cell-based; conditions: SF-268, 48 h; method in brief: as §1
[14] = molecular target: T1, Tubulin; assay: Displacement of [3H]colchicine from biotinylated pig brain tubulin after 2 hrs by competitive scintillation proximity assay
[15] = system: P388; assay: Antiproliferative activity against mouse P388 cells after 48 hrs by XTT proliferation assay; format: functional, cell-based; conditions: P388, 48 h; method in brief: as §1
[16] = Cytotoxicity against non induced human RKOp27 cells after 48 hrs by XTT assay; format: functional, cell-based; conditions: RKOp27, 48 h; method in brief: as §1
[17] = Cytotoxicity against ponasterone A-induced human RKOp27 cells with ectopic inducible expression of CDK inhibitor-kip1 after 48 hrs by XTT assay; format: functional, cell-based; conditions: RKOp27, 48 h; method in brief: as §1

SMILES: COc1cccc(NN=C2c3ccccc3C(=O)c3ccccc32)c1
- IC50 [1]: > 10000 nM
- IC50 [2]: 9000 nM

SMILES: COc1ccc(N=C2c3ccccc3C(=O)c3ccccc32)cc1O
- IC50 [3]: 290 nM
- IC50 [4]: 220 nM
- IC50 [1]: 440 nM
- IC50 [5]: 140 nM
- IC50 [6]: 160 nM
- IC50 [7]: 220 nM
- IC50 [8]: 180 nM
- IC50 [2]: 130 nM
- EC50 [9]: 359 nM
- IC50 [10]: 230 nM
- IC50 [11]: 210 nM
- Activity [12]: inactive
- IC50 [13]: 340 nM
- IC50 [14]: 1100 nM
- IC50 [15]: 230 nM
- IC50 [16]: 170 nM
- IC50 [17]: > 9000 nM

SMILES: O=C1c2ccccc2C(=Nc2ccccc2)c2ccccc21
- IC50 [1]: 1450 nM
- IC50 [2]: 6800 nM

SMILES: COc1ccc(N=C2c3ccccc3C(=O)c3ccccc32)c(OC)c1
- IC50 [1]: 1600 nM
- IC50 [2]: 3400 nM

SMILES: COc1ccc(NN=C2c3ccccc3C(=O)c3ccccc32)cc1
- IC50 [1]: > 10000 nM
- IC50 [2]: 8410 nM

SMILES: COc1ccc(N=C2c3ccccc3C(=O)c3ccccc32)cc1OC
- IC50 [1]: 3600 nM
- IC50 [2]: 9300 nM

SMILES: O=C1c2ccccc2C(=NNc2ccccc2)c2ccccc21
- IC50 [1]: > 10000 nM

SMILES: CC[C@]1(O)C[C@H]2CN(CCc3c([nH]c4ccccc34)[C@@](C(=O)OC)(c3cc4c(cc3OC)N(C=O)[C@H]3[C@@](O)(C(=O)OC)[C@H](OC(C)=O)[C@]5(CC)C=CCN6CC[C@]43[C@@H]65)C2)C1 [VINCRISTINE]
- EC50 [9]: 2.4 nM

SMILES: COc1ccc(N=C2c3ccccc3C(=O)c3ccccc32)cc1
- IC50 [1]: 1900 nM
- IC50 [2]: 680 nM

SMILES: COC(=O)Nc1nc2cc(C(=O)c3cccs3)ccc2[nH]1 [NOCODAZOLE]
- IC50 [5]: 70 nM
- IC50 [7]: 140 nM
- IC50 [8]: 40 nM
- EC50 [9]: 91 nM
- IC50 [16]: 110 nM
- IC50 [17]: > 10000 nM

SMILES: COc1cc2c(c(OC)c1OC)-c1ccc(OC)c(=O)cc1[C@@H](NC(C)=O)CC2 [COLCHICINE]
- IC50 [7]: 30 nM
- EC50 [9]: 14 nM
- IC50 [16]: 20 nM
- IC50 [17]: > 10000 nM

SMILES: COc1cc(N=C2c3ccccc3C(=O)c3ccccc32)cc(OC)c1OC
- IC50 [1]: > 10000 nM
- IC50 [2]: > 30000 nM

SMILES: COc1cc(NN=C2c3ccccc3C(=O)c3ccccc32)cc(OC)c1OC
- IC50 [1]: > 10000 nM
- IC50 [2]: 2740 nM

SMILES: COc1ccc(OC)c(NN=C2c3ccccc3C(=O)c3ccccc32)c1
- IC50 [1]: > 10000 nM
- IC50 [2]: > 80000 nM

SMILES: COc1ccc(OC)c(N=C2c3ccccc3C(=O)c3ccccc32)c1
- IC50 [2]: 870 nM

SMILES: O=C1c2ccccc2C(=Nc2ccc3c(c2)OCO3)c2ccccc21
- IC50 [2]: 2670 nM

SMILES: CC[C@]1(O)C[C@@H]2CN(CCc3c([nH]c4ccccc34)[C@@](C(=O)OC)(c3cc4c(cc3OC)N(C)[C@H]3[C@@](O)(C(N)=O)[C@H](O)[C@]5(CC)C=CCN6CC[C@]43[C@@H]65)C2)C1 [VINDESINE]
- IC50 [4]: > 5000 nM
- IC50 [5]: 260 nM
- IC50 [8]: 1 nM

SMILES: COc1cc(N=C2c3ccccc3C(=O)c3ccccc32)cc(OC)c1
- IC50 [1]: 1600 nM
- IC50 [2]: 730 nM

SMILES: CC(=O)O[C@H]1C(=O)[C@@]2(C)[C@H]([C@H](OC(=O)c3ccccc3)[C@]3(O)C[C@H](OC(=O)[C@H](O)[C@@H](NC(=O)c4ccccc4)c4ccccc4)C(C)=C1C3(C)C)[C@]1(OC(C)=O)CO[C@@H]1C[C@@H]2O [PACLITAXEL]
- IC50 [4]: > 5000 nM
- IC50 [5]: 400 nM
- IC50 [7]: 10 nM
- EC50 [9]: 49 nM
- IC50 [10]: > 5000 nM
- IC50 [16]: 10 nM
- IC50 [17]: > 3000 nM

SMILES: COc1ccc(N=C2c3cccc(Cl)c3C(=O)c3c(Cl)cccc32)cc1
- IC50 [2]: 520 nM

SMILES: COc1ccc(N=C2c3cccc(Cl)c3C(=O)c3c(Cl)cccc32)cc1O
- IC50 [3]: 190 nM
- IC50 [4]: 190 nM
- IC50 [1]: 1110 nM
- IC50 [5]: 160 nM
- IC50 [6]: 100 nM
- IC50 [7]: 150 nM
- IC50 [8]: 310 nM
- IC50 [2]: 110 nM
- EC50 [9]: 121 nM
- IC50 [10]: 300 nM
- IC50 [11]: 180 nM
- Activity [12]: inactive
- IC50 [13]: 150 nM
- IC50 [14]: 2600 nM
- IC50 [15]: 230 nM
- IC50 [16]: 160 nM
- IC50 [17]: > 9000 nM
